Where “and” joins values, the source holds several entries; their conditions need not be identical. Identical values can stand only once. Calls of active or inactive are those of the source.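 How the source made its calls: active means lowest compound dose that cuts the imipenem minimum inhibitory concentration fourfold is 10 µM or below; inactive means that dose above 10 µM or never reached.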
System: not listed separately
Assay: imipenem potentiation in IMP-1-expressing E. coli, late-stage follow-up, VIM-2 MBL inhibitor project, E. coli BL21, powder samples (AID 624097)
Conditions: E. coli BL21 IMP-1, imipenem synergy, OD590, 18 h; measured here: max imipenem fold potentiation; stronger effect = higher value
Outline: (§1)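 Signal: turbidity by absorbance at 590 nm, MIC per CLSI / Test system: IMP-1-transformed E. coli BL21 bacteria / Also added: imipenem in two-fold dilution series / Times: ≥18 h growth at 37 °C, aerobic / Medium: Mueller-Hinton broth, cation-adjusted (CAMHB) / Dosing: compound two-fold dilutions in checkerboard grid versus imipenem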
CN1CCN(C(=O)CN2C(=O)/C(=C/c3c(Cl)ccc(Cl)c3Cl)SC2=S)CC1 gave a fold potentiation of 8.

System: E. coli BL21 IMP-1, imipenem synergy, OD590, 18 h
Assay: as above
Conditions: not given
Outline: as §1
With CN1CCN(NC(=O)CN2C(=O)/C(=C/c3c(Cl)ccc(Cl)c3Cl)SC2=S)CC1 the MIC was 0.781 µM and 1.56 µM.
For O=C(CN1C(=O)/C(=C/c2c(Cl)ccc(Cl)c2Cl)SC1=S)NN1CCNCC1, the MIC was 25 µM (inactive).
Compound CN1CCN(C(=O)CN2C(=O)/C(=C/c3c(Cl)ccc(Cl)c3Cl)SC2=S)CC1 has an MIC of 0.781 µM.
With O=C(CN1C(=O)/C(=C/c2c(Cl)ccc(Cl)c2Cl)SC1=S)NCc1ccccn1 the MIC was 0.781 µM.
For CC(C)(C)OC(=O)N1CCN(NC(=O)CN2C(=O)/C(=C/c3c(Cl)ccc(Cl)c3Cl)SC2=S)CC1, the MIC was 3.12 µM.
With CN1CCN(NC(=O)CN2C(=O)/C(=C/c3c(Cl)cccc3Cl)SC2=S)CC1 the MIC was 25 µM (inactive) and 3.12 µM.

From PubChem BioAssay AID624097 (The Scripps Research Institute Molecular Screening Center, 2012)
